Common to all, as to details: stereoisomer not certain
For one assay, the system named is T1, O5AN1.
T1 sequence (whole entry): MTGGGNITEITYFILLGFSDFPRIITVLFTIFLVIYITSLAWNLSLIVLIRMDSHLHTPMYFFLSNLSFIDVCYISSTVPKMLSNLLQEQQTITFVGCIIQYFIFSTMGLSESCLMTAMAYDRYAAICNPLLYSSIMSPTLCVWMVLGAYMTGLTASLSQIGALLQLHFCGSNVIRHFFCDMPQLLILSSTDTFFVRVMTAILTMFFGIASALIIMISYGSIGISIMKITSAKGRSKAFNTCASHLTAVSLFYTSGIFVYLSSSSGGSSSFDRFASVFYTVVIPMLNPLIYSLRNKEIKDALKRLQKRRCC
In a few lines: (§1)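 Each entry records the cell line, G-protein, co-transfected protein and tags used. Methods varied with the source, often transient luciferase assays in mammalian cell lines. A receptor–molecule pair is called responsive (active) if the original authors judged its signal statistically different from baseline and non-responsive (inactive) otherwise.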

Another assay concerns O56A4 I247A. The method in brief:
as §1

In the next assay the test system is O56A4 I247V. The method in brief: as §1
Sequence of O56A4 I247V (as listed by the source, stated change not applied): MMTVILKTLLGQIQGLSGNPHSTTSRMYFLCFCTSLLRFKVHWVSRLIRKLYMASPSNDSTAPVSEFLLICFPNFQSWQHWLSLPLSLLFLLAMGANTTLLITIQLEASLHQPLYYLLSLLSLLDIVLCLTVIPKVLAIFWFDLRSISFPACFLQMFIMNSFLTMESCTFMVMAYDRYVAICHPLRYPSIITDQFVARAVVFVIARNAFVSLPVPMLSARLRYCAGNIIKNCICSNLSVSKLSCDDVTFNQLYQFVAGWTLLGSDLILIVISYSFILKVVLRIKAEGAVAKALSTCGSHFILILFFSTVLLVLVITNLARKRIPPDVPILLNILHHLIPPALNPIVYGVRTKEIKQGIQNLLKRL
The next assay deals with O56A4. In a few lines: as §1
Sequence of O56A4 (as listed by the source): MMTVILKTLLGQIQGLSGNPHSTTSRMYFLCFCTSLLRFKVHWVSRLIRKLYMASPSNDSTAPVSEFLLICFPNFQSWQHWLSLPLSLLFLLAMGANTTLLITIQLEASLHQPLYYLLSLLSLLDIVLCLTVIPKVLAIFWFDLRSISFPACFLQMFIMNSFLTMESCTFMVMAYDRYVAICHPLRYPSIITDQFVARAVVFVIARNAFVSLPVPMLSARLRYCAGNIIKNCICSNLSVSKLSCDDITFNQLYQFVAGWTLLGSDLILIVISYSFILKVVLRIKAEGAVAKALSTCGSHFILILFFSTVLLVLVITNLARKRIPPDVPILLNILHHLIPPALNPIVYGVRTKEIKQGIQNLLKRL
A further assay relates to O56A5 V104L. In a few lines: as §1
Sequence of O56A5 V104L (as listed by the source, stated change not applied): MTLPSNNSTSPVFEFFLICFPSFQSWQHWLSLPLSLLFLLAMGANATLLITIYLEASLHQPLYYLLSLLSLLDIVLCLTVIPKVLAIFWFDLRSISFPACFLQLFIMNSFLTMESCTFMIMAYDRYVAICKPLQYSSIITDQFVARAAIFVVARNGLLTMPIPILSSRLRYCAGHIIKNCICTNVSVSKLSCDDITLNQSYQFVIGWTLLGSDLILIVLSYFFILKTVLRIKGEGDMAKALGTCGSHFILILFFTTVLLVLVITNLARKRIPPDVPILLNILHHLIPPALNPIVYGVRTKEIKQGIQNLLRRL
The next assay deals with O56B1 C106R L214F. In a few lines: as §1
A further assay has as its system O56B1 L214F. In a few lines: as §1
The subject of a further assay is O56B4. The method in brief: as §1
In a further assay the test system is O5AC2. The method in brief:
as §1

Another assay relates to O5AK2 M92I. The method in brief: as §1
Sequence of O5AK2 M92I (as listed by the source, stated change not applied): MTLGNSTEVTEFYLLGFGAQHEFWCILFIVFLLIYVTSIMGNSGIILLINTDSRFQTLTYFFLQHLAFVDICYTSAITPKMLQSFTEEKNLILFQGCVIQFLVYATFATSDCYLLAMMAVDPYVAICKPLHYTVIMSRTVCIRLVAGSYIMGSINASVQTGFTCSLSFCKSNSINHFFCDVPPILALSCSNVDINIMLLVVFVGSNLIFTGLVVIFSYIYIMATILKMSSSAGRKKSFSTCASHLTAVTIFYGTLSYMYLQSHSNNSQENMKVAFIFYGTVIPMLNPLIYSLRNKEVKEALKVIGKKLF
For a further assay, the system named is O5AN1 C142Y L289F. The method in brief:
as §1

In another assay the test system is O5AN1 L289F. The method in brief:
as §1

The test system of a further assay is O5AP2 A105T. The method in brief: as §1
For the next assay, the system named is O5AU1. The method in brief:
as §1

The next assay relates to O5H14. The method in brief: as §1
Sequence of O5H14 (as listed by the source): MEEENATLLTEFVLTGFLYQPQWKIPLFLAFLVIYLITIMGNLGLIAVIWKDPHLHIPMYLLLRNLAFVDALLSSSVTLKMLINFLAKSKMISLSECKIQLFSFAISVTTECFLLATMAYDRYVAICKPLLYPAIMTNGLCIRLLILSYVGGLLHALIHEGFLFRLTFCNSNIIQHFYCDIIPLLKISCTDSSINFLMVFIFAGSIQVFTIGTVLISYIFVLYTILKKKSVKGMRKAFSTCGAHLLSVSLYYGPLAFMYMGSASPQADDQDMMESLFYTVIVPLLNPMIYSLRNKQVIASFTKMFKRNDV
For the next assay, the system named is O5H15 V108I S148T T167S. In a few lines: as §1
The subject of the next assay is O6C65 T222A. The method in brief: as §1
In the next assay the test system is O6C70 L181P. In a few lines: as §1
Sequence of O6C70 L181P (as listed by the source, stated change not applied): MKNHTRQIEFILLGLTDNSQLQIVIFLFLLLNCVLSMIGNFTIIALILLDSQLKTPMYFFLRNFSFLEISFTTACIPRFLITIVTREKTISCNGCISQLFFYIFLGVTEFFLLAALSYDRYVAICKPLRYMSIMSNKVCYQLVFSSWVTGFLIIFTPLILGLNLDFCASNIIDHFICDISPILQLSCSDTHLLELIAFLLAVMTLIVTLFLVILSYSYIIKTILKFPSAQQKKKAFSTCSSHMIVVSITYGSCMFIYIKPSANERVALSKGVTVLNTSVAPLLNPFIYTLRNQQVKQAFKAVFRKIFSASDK
The subject of another assay is O7E24 S193F P242S. The method in brief: as §1
For a further assay, the system named is O7E24. The method in brief: as §1
Sequence of O7E24 (as listed by the source): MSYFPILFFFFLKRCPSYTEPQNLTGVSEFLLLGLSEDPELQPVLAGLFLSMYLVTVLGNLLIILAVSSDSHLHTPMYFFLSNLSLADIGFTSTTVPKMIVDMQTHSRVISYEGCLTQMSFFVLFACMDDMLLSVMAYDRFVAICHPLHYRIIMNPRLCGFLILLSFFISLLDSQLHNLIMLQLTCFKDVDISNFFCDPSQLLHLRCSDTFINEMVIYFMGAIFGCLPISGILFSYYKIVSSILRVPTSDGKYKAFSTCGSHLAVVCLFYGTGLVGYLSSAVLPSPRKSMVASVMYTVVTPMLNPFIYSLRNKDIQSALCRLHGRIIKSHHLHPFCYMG

Molecules are shown by their SMILES.

Sequence of O56B4 (as listed by the source): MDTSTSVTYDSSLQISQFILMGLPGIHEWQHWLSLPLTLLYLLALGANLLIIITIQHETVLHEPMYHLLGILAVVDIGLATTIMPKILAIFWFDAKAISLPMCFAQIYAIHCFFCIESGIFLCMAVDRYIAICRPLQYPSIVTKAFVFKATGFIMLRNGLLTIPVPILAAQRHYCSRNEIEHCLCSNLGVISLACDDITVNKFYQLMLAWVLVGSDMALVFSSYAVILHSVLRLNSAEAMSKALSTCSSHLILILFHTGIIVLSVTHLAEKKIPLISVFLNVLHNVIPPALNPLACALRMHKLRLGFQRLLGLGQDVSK
Sequence of O5AC2 (as listed by the source): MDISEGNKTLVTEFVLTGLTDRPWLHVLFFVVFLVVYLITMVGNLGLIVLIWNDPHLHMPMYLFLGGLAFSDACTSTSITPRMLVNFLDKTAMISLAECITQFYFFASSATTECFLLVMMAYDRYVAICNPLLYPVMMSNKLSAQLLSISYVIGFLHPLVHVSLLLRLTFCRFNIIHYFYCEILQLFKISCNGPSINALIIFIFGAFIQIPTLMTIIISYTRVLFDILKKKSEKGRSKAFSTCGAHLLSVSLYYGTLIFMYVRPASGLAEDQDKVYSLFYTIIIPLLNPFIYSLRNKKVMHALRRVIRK
Sequence of O5AU1 (as listed by the source): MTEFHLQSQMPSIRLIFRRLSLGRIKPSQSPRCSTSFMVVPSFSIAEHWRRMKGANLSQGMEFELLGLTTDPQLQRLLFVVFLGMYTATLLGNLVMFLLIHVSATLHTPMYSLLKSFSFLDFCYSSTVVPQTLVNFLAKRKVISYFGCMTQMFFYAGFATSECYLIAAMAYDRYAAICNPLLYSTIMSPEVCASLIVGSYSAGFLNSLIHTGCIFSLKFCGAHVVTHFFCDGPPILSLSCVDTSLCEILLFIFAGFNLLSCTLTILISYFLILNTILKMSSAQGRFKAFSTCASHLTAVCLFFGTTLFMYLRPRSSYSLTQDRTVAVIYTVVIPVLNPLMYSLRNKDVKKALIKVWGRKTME
Sequence of O5AN1 L289F (as listed by the source, stated change not applied): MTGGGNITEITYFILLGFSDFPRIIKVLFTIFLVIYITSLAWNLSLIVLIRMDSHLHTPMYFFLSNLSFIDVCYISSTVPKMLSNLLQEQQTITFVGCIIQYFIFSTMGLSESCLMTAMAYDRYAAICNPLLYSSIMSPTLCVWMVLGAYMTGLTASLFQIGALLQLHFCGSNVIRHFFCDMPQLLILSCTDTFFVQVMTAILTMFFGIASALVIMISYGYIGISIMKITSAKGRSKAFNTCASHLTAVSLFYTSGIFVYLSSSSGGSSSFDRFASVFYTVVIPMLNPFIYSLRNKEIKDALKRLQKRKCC
Sequence of O56A4 I247A (as listed by the source, stated change not applied): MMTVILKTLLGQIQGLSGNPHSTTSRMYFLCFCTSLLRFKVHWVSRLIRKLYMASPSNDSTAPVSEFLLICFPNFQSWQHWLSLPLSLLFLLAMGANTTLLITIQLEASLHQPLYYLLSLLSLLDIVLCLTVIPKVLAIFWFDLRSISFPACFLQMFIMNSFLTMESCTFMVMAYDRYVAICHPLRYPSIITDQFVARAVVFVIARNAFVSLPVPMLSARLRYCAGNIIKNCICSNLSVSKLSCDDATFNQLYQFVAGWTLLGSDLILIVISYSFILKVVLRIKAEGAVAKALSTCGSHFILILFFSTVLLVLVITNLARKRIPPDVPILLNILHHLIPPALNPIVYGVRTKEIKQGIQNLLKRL
Sequence of O56B1 L214F (as listed by the source, stated change not applied): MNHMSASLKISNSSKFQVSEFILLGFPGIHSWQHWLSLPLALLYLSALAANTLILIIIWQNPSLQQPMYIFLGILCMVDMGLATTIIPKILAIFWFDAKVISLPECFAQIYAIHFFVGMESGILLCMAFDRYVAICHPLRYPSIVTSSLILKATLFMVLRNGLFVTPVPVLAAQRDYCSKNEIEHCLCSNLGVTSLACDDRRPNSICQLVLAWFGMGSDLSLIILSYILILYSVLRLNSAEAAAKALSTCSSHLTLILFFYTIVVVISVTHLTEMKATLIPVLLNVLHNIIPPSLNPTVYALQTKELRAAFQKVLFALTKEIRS
Sequence of O6C65 T222A (as listed by the source, stated change not applied): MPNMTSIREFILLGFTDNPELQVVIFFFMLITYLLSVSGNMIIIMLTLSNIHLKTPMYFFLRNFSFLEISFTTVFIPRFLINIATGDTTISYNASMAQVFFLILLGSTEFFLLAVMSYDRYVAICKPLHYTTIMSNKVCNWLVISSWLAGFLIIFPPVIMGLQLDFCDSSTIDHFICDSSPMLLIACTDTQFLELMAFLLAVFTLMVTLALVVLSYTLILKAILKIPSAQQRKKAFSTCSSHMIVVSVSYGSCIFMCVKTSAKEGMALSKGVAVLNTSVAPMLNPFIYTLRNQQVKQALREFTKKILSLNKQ

In the case of `CC(=O)c1cc2c(cc1C)C(C)(C)C(C)CC2(C)C` (configuration not stated), the “odorant receptor agonist call” value in the assay with O5AN1 is “inactive”.
Regarding `C=CCOC(=O)Cc1ccccc1`, the “odorant receptor agonist call” value in the assay on O56A4 I247A, in the assay on O56A4 I247V, in the assay with O56A4, in the assay with O56A5 V104L, with O56B1 C106R L214F and in the assay on O56B1 L214F was “inactive” throughout. For the same compound, the “odorant receptor agonist call” value with O56B4, in the assay with O5AC2, in the assay with O5AK2 M92I, in the assay with O5AN1 C142Y L289F, in the assay with O5AN1 L289F and in the assay on O5AP2 A105T was “inactive” throughout. The “odorant receptor agonist call” value with O5AU1, with O5H14, in the assay with O5H15 V108I S148T T167S, in the assay with O6C65 T222A, in the assay with O6C70 L181P and with O7E24 S193F P242S was “inactive” in each case. The “odorant receptor agonist call” value with O7E24 is “inactive”.
`CC(=O)c1cc(C(C)(C)C)cc2c1CCC2(C)C`: the “odorant receptor agonist call” value in the assay with O5AN1 was “inactive”.
As for `Cc1c([N+](=O)[O-])c(C)c([N+](=O)[O-])c(C(C)(C)C)c1[N+](=O)[O-]`, in the assay with O5AN1, the “odorant receptor agonist call” value was “active”.
